Experiment [1] deals with T1, Protein kinase C epsilon type (Homo sapiens) (UniProt Q02156).
T1 sequence (whole entry): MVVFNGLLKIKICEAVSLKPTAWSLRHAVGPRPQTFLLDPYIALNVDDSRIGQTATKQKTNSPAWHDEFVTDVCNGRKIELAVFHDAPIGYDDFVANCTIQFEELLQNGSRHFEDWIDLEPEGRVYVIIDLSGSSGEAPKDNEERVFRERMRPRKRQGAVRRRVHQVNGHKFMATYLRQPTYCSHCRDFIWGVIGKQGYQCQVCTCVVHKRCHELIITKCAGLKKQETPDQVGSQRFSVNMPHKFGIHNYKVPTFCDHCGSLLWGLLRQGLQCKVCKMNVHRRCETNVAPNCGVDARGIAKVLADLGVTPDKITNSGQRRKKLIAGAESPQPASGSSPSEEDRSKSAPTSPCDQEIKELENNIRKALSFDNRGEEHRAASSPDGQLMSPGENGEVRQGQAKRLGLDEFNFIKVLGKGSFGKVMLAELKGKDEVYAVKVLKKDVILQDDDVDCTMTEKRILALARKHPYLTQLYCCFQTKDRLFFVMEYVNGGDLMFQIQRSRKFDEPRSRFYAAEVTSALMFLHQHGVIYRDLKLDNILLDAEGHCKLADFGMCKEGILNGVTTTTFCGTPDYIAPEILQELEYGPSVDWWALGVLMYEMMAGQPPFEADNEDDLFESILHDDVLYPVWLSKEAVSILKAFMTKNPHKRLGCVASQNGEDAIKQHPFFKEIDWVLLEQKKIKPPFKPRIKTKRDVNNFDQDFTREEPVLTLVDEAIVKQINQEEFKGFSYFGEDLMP
Put plainly: Activation of GFP-fused PKCepsilon in HeLa cells assessed as translocation of PKCepsilon from cytosol to membrane measured after 30 mins by DAPI staining based fluorescence microscopy. The format is subcellular. A digest of the protocol: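 HeLa cells transfected with pEGFP-N1-PKCε, plated on coverslips, serum-starved 24 h after 24 h, then treated 30 min; methanol-fixed, DAPI counterstained, imaged by fluorescence microscopy. Membrane/cytosol ratio from line intensity profiles across ~10–15 cells/group, operator blinded; mean ± SD; PMA 100 nM as control.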

In experiment [2] the target is T1, Protein kinase C epsilon type (Homo sapiens). Description: Displacement of [3H]-PDBu from recombinant human PKCepsilon at 10 uM by scintillation counter method relative to control. In short, it runs like this:
(§1)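 Competition of 2 nM [3H]PDBu by test ligand at a single fixed concentration (value in line); 50 mM Tris-HCl pH 7.4, 100 μg/mL porcine brain phosphatidylserine, 5 mg/mL bovine IgG, 0.003% Tx-100, 20 ng/tube enzyme; 0.1 mM Ca2+ for PKCα, 1 mM EGTA for PKCε. 5 min at 37 °C, PEG precipitation, bound and free counted separately; nonspecific with 10 μM cold PDBu; triplicates.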

The target of experiment [3] is T2, Protein kinase C alpha type (Homo sapiens, UniProt P17252). Description: Displacement of [3H]-PDBu from recombinant human PKCalpha at 30 uM by scintillation counter method relative to control. A digest of the protocol: as §1
(Displacement assays read how much labelled ligand stays bound in the presence of the test substance.)

The target of experiment [4] is T3, Protein kinase C epsilon type (Homo sapiens, UniProt Q02156).
T3 sequence (Q02156 whole entry): T1 sequence (whole entry)
Put plainly: Displacement of [3H]-PDBu from recombinant human PKCepsilon by scintillation counter method. A digest of the protocol: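 PKCε with 2 nM [3H]PDBu plus increasing competitor concentrations, in 50 mM Tris-HCl pH 7.4, 100 μg/mL phosphatidylserine, 1 mM EGTA, 5 mg/mL bovine IgG, 0.003% Tx-100, 20 ng/tube enzyme; 37 °C 5 min, then PEG precipitation and counting of pellet and supernatant. Nonspecific binding from 10 μM unlabeled PDBu. Ki derived from competition-curve ID50; mean ± SEM of three experiments, triplicate points.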

Experiment [5] deals with T2, Protein kinase C alpha type. Put plainly: Displacement of [3H]-PDBu from recombinant human PKCalpha by scintillation counter method. A digest of the protocol:
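[3H]PDBu (2 nM) competition with increasing ligand in 50 mM Tris-HCl pH 7.4, 100 μg/mL porcine brain phosphatidylserine, 0.1 mM Ca2+ (PKCα), 5 mg/mL bovine IgG, 0.003% Triton X-100, 20 ng enzyme/tube; nonspecific with 10 μM PDBu. 37 °C 5 min, PEG precipitation, bound and free counted by scintillation. Triplicates; Ki from ID50; three experiments, mean ± SEM.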

The test system of experiment [6] is A549. Description: Induction of ruffle formation in human A549 cells transfected with PKCepsilon siRNA at 1 microM incubated for 30 mins using phalloidin-rhodamine staining based microscopic analysis. The format is functional, cell-based. In short, it runs like this:
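A549 cells transfected with PKCε siRNA duplexes (two sequences) or nontarget control; 48 h later treated 1 μM for 30 min, formaldehyde-fixed, phalloidin-rhodamine stained; ruffle area/cell by intensity thresholding. Knockdown checked by Q-PCR mRNA and Western blot.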

For experiment [7], the target named is T1, Protein kinase C epsilon type (Homo sapiens). Description: Displacement of [3H]-PDBu from recombinant human PKCepsilon at 30 uM by scintillation counter method relative to control. In short, it runs like this:
as §1

Experiment [8] relates to A549. Description: Induction of ruffle formation in human A549 cells at 1 microM incubated for 30 mins using phalloidin-rhodamine staining based microscopic analysis. Type of experiment: functional, cell-based. A digest of the protocol:
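Serum-starved (24 h) A549 cells at low confluence on coverslips treated 30 min at 1 μM; fixed in 4% formaldehyde, F-actin stained with phalloidin-rhodamine, DAPI nuclei. Five random fields scored; ruffle area per cell by intensity thresholding.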

In experiment [9] the target is T2, Protein kinase C alpha type. Description: Activation of GFP-fused PKCalpha in HeLa cells assessed as […] from cytosol to membrane measured after 30 mins by DAPI staining based fluorescence microscopy. Type of experiment: subcellular. The settings on record: filed as activator. In short, it runs like this:
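HeLa cells (5 × 10^4) transfected with pEGFP-N1-PKCα or -PKCε, plated on coverslips; after 24 h serum-starved 24 h, then treated 30 min. Methanol-fixed, DAPI-counterstained, imaged by fluorescence microscopy. Line scans across cytoplasm (~10–15 cells/group) give membrane/cytosol fluorescence ratio; operator blinded; mean ± SD.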

pKi: −log10 of the molar value. Active and inactive are the calls of the source.

With `Cc1ccc(-c2cn(CC3(CO)C/C(=C\CC(CC(C)C)CC(C)C)C(=O)O3)nn2)cc1` (centres undefined), the outcome in experiment [1] was inactive. In addition, the inhibition (usually the relative decrease from the control value, in per cent) in [2] is 17%.

In the case of `CC(C)=C1CC(CO)(COc2cc(C)on2)OC1=O` (centres undefined), the inhibition in experiment [3] turned out to be 31.3%.

For the compound `Cc1cc(OCC2(CO)C/C(=C\CC(CC(C)C)CC(C)C)C(=O)O2)no1` (centres undefined), the figures for the negative logarithm of the Ki (pKi) in experiment [4] and in experiment [5] were 7.47 and 7.10, respectively. The outcome in the experiment with A549 [6] was inactive.

In the case of `CC(C)CC(C/C=C1\CC(CO)(Cn2nnc(-c3ccccc3)n2)OC1=O)CC(C)C` (centres undefined), the inhibition in experiment [3] is 37.5%; in experiment [7], 69.2%.

As to `CC(C)=C1CC(CO)(Cn2cc(-c3ccc(C)cc3)nn2)OC1=O` (centres undefined), in [3], the inhibition is 11.7%. The result in experiment [1] was inactive.

Regarding `CC(C)CC(C/C=C1\CC(CO)(COC(=O)C(C)(C)C)OC1=O)CC(C)C` (centres undefined), the negative logarithm of the Ki (pKi) (commonly −log10 of the Ki, conventionally taken in molar units) is 8.72 in experiment [4] and 7.63 in experiment [5]. Besides, in the experiment with A549 [6], the outcome was inactive. In experiment [1] (filed as activator), the fold change (FC) was 43. The outcome with A549 [8] was Active.

Regarding `CC(C)=C1CC(CO)(Cn2nnc(-c3ccccc3)n2)OC1=O` (centres undefined), in experiment [3], the inhibition stood at 23.5%. In addition, in experiment [1], the result was inactive.

Turning to `CCCCCCCCCCCCCC(=O)O[C@@H]1[C@@H](C)[C@@]2(O)[C@@H](C=C(CO)C[C@]3(O)C(=O)C(C)=C[C@@H]23)[C@@H]2C(C)(C)[C@]12OC(C)=O`, the outcome in [9] was Active. Moreover, the outcome in experiment [1] was inactive.

These data come from ChEMBL document CHEMBL5030521, “Design, Synthesis, and Characterization of Novel sn-1 Heterocyclic DAG-Lactones as PKC Activators” (J Med Chem, 2021).
